ChEMBL document CHEMBL4765328 (Eur J Med Chem, 2020)
The source made the active and inactive calls. The calls are words filed in the database; no cut-off is given here.

Key:
HeLa [1] = experiment: Antiproliferative activity against human HeLa cells assessed as inhibition of cell growth; format: functional, cell-based
In short: (§1)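 Growth inhibition of cancer cell lines read from dose-response curves; IC50 as mean ± SEM of at least three independent experiments.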

HT-29 = experiment: Antiproliferative activity against human HT-29 cells assessed as inhibition of cell growth; format: functional, cell-based; in short: as §1
Daoy = experiment: Antiproliferative activity against human Daoy cells assessed as inhibition of cell growth; format: functional, cell-based
In short: (§2)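 Compounds from 10 mM DMSO stocks; final DMSO ≤0.25%. Growth inhibition of cancer cell lines read from dose-response curves; IC50 as mean ± SEM of at least three independent experiments.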

Jurkat = experiment: Antiproliferative activity against human Jurkat cells assessed as inhibition of cell growth; format: functional, cell-based; in short: as §2
[2] = Cytotoxicity against human PBL assessed as inhibition of cell growth; format: cell-based; conditions: peripheral blood lymphocytes (PBL)
In short: (§3)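 Peripheral blood lymphocytes from healthy donors, tested either unstimulated or stimulated with PHA; DMSO ≤0.25% final. Values are mean ± SEM of three separate experiments.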

[3] = Cytotoxicity against PHA-stimulated human PBL assessed as inhibition of cell growth; format: cell-based; conditions: PHA-stimulated peripheral blood lymphocytes (PBL); in short: as §3
[4] = Cytotoxicity against normal human astrocytes assessed as inhibition of cell growth; format: cell-based, Astrocyte
Bos taurus [5] = organism: Bos taurus; experiment: Inhibition of [3H]colchicine binding to bovine brain tubulin at 5 uM relative to control
In short: (§4)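 [3H]colchicine binding to purified tubulin, with tubulin at 0.5 µM and colchicine at 5 µM. Compounds tested at 5 and 0.5 µM. CA-4 was run in contemporaneous experiments for comparison.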

Bos taurus [6] = organism: Bos taurus; experiment: Inhibition of [3H]colchicine binding to bovine brain tubulin at 0.5 uM relative to control; format: tissue-based; in short: as §4
HeLa [7] = experiment: Downregulation of BubR1 expression in human HeLa cells at 10 nM after 24 hrs by Western blot analysis; format: functional, cell-based
In short: (§5)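 HeLa cells treated 24 or 48 h, then washed in cold PBS and lysed in 0.1% Triton X-100/RNase A at 0 °C. Lysates were cleared at 15,000 x g. 10 µg protein was run on SDS-PAGE and blotted to PVDF, blocked in 5% BSA, and probed 2 h at room temperature with primary antibodies. HRP secondary and ECL detection followed; β-actin reprobe served as loading control.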

HeLa [8] = experiment: Downregulation of BubR1 expression in human HeLa cells at 10 nM after 48 hrs by Western blot analysis; format: functional, cell-based; in short: as §5
HeLa [9] = experiment: Downregulation of MAD-2 expression in human HeLa cells at 10 nM after 24 hrs by Western blot analysis; format: functional, cell-based; in short: as §5
HeLa [10] = experiment: Downregulation of MAD-2 expression in human HeLa cells at 10 nM after 48 hrs by Western blot analysis; format: functional, cell-based; in short: as §5
HeLa [11] = experiment: Induction of apoptosis in human HeLa cells assessed as early apoptotic cells at 10 nM measured after 24 hrs by Annexin V-FITC/propidium iodide staining based flow cytometry (reference value: 2.1 %); format: functional
HeLa [12] = experiment: Induction of apoptosis in human HeLa cells assessed as late apoptotic cells at 10 nM measured after 24 hrs by Annexin V-FITC/propidium iodide staining based flow cytometry (reference value: 6.07 %); format: functional
HeLa [13] = experiment: Induction of apoptosis in human HeLa cells assessed as necrotic cells at 10 nM measured after 24 hrs by Annexin V-FITC/propidium iodide staining based flow cytometry (reference value: 2.26 %); format: functional
HeLa [14] = experiment: Induction of apoptosis in human HeLa cells assessed as early apoptotic cells at 10 nM measured after 48 hrs by Annexin V-FITC/propidium iodide staining based flow cytometry (reference value: 2.1 %); format: functional
HeLa [15] = experiment: Induction of apoptosis in human HeLa cells assessed as late apoptotic cells at 10 nM measured after 48 hrs by Annexin V-FITC/propidium iodide staining based flow cytometry (reference value: 6.07 %); format: functional
HeLa [16] = experiment: Induction of apoptosis in human HeLa cells assessed as necrotic cells at 10 nM measured after 48 hrs by Annexin V-FITC/propidium iodide staining based flow cytometry (reference value: 2.26 %); format: functional
HeLa [17] = experiment: Induction of mitochondrial membrane potential loss in human HeLa cells assessed as cells with depolarized mitochondrial membrane at 10 nM after 48 hrs by JC-1 dye-based flow cytometric analysis (reference value: 5.7 %); format: functional
HeLa [18] = experiment: Induction of mitochondrial membrane potential loss in human HeLa cells assessed as cells with polarized mitochondrial membrane at 10 nM after 24 hrs by JC-1 dye-based flow cytometric analysis (reference value: 94.3 %); format: functional
HeLa [19] = experiment: Induction of mitochondrial membrane potential loss in human HeLa cells assessed as cells with polarized mitochondrial membrane at 10 nM after 48 hrs by JC-1 dye-based flow cytometric analysis (reference value: 94.3 %); format: functional
HeLa [20] = experiment: Induction of apoptosis in human HeLa cells assessed as increase in cleavage of caspase 9 at 10 nM after 24 hrs by Western blot analysis; format: functional, cell-based; in short: as §5
HeLa [21] = experiment: Induction of apoptosis in human HeLa cells assessed as increase in PARP cleavage at 10 nM after 48 hrs by Western blot analysis; format: functional, cell-based; in short: as §5
HeLa [22] = experiment: Induction of apoptosis in human HeLa cells assessed as increase in bcl-2 phosphorylation at 10 nM after 48 hrs by Western blot analysis; format: functional, cell-based; in short: as §5
HeLa [23] = experiment: Induction of apoptosis in human HeLa cells assessed as reduction in mcl-1 protein expression at 10 nM after 24 hrs by Western blot analysis; format: functional, cell-based
HUVEC [24] = experiment: Antivascular activity against HUVEC assessed as inhibition of capillary like tube formation at 100 nM incubated for 1 hr by matrigel based assay; format: functional, cell-based; conditions: Homo sapiens
In short: (§6)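 HUVECs used at passages 1–6 in M200 with low-serum growth supplement. 6 x 10^4 cells seeded on gelled Matrigel (37 °C, 30 min) and left 6 h to form tubes. Preformed networks then treated 1 h at 10 or 100 nM and photographed at five fields per well. Image analysis gave segment length, mesh area and number, covered area and branch points; three independent experiments.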

HUVEC [25] = experiment: Antivascular activity against HUVEC assessed as effect on segment length in preformed capillary like tube network at 10 nM incubated for 1 hr by imaging analysis; format: functional, cell-based; conditions: Homo sapiens; in short: as §6
HUVEC [26] = experiment: Antivascular activity against HUVEC assessed as effect on meshes area in preformed capillary like tube network at 10 nM incubated for 1 hr by imaging analysis; format: functional, cell-based; conditions: Homo sapiens; in short: as §6
[27] = Antitumor activity mouse E0771 cells implanted in C57BL/6 mouse assessed as reduction tumor mass at 5 mg/kg, ip administered every other day relative to control; format: functional, EO771; design: scale not given: the % may be the effect or the level left
In short: (§7)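 Seven-week-old female C57BL/6 mice received 4 x 10^5 E0771 cells orthotopically in the mammary fat pad and were randomized once tumors were palpable. Dosing was ip every other day at 5 or 15 mg/kg, with DMSO vehicle in 100 µL. Caliper volume was V=(D×d²)/2, and tumor weight was taken at endpoint; n=5/group. Analysis used two-way ANOVA with Bonferroni.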

EO771 = experiment: Antitumor activity against mouse E0771 cells implanted in ip dosed C57BL/6 mouse assessed as reduction tumor growth administered every other day; format: functional, organism-based; conditions: dose 5-15 mg/kg; in short: as §7
HL-60 = experiment: Potency index, ratio […] for human HL-60 cells assessed as inhibition of cell growth; format: functional
SEM cells = experiment: Potency index, ratio of CA-4 IC50 to compound IC50 for human SEM cells assessed as inhibition of cell growth; format: functional

CCOc1ccc2c(C(=O)c3cc(OC)c(OC)c(OC)c3)c(N)oc2c1
IC50 (HeLa [1]): 2.8 nM | IC50 (HT-29): 2.1 nM | IC50 (Daoy): 0.005 nM | IC50 (Jurkat): 0.28 nM | GI50 [2]: 8700 nM | GI50 [3]: > 10000 nM | GI50 [4]: > 10000 nM | inhibition (Bos taurus [5]): 99% | inhibition (Bos taurus [6]): 86% | Activity (HeLa [7]): Active | Activity (HeLa [8]): Active | Activity (HeLa [9]): Active | Activity (HeLa [10]): Active | Activity (HeLa [11]): 6.72% | Activity (HeLa [12]): 14.05% | Activity (HeLa [13]): 14.77% | Activity (HeLa [14]): 23.53% | Activity (HeLa [15]): 23.53% | Activity (HeLa [16]): 21.63% | Activity (HeLa [17]): 54.7% | Activity (HeLa [18]): 75.7% | Activity (HeLa [19]): 45.3% | Activity (HeLa [20]): Active | Activity (HeLa [21]): Active | Activity (HeLa [22]): Active | Activity (HeLa [23]): Active | Activity (HUVEC [24]): Active | Activity (HUVEC [25]): Active | Activity (HUVEC [26]): Active | Activity [27]: 16.9% | Activity (EO771): Dose-dependent effect | Ratio IC50 (HL-60): 3 | Ratio IC50 (SEM cells): 16
